Experimental data as given in ChEMBL document CHEMBL1821567, “Synthesis and glycosidase inhibitory profiles of functionalised morpholines and oxazepanes” (Bioorg Med Chem, 2011).
Activity calls are given as the source filed them. The rule behind the calls is not given here.

Key:
[1] = biological target: Alpha-galactosidase (Coffea arabica) (UniProt Q42656); test: Inhibition of green coffee beans alpha-D-galactosidase at 1 mg/ml after 10 to 20 mins
Summary of the method: (§1)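 Enzyme was pre-incubated with test solution at 1 mg/ml, or dH2O for controls, for 10–20 min at 27 °C. Substrate was added and incubation continued for the same time at 27 °C. The reaction was stopped with glycine solution and read at 405 nm. Each sample and control ran in three wells at the enzyme's optimal pH. Values are % inhibition.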

[2] = tested on: Geobacillus stearothermophilus; test: Inhibition of Bacillus stearothermophilus alpha-D-glucosidase at 1 mg/ml after 10 to 20 mins; summary of the method: as §1
Cellulomonas fimi = test: Inhibition of Cellulomonas fimi beta-D-mannosidase at 1 mg/ml after 10 to 20 mins; summary of the method: as §1
Oryza sativa = test: Inhibition of rice alpha-D-glucosidase at 1 mg/ml after 10 to 20 mins; summary of the method: as §1
Canavalia ensiformis = test: Inhibition of jack bean alpha-D-mannosidase at 1 mg/ml after 10 to 20 mins; summary of the method: as §1
Saccharomyces cerevisiae = test: Inhibition of Saccharomyces cerevisiae alpha-D-glucosidase at 1 mg/ml after 10 to 20 mins; summary of the method: as §1
[3] = biological target: T1, Beta-galactosidase (Bos taurus) (UniProt Q58D55); test: Inhibition of bovine kidney beta-D-galactosidase at 1 mg/ml after 10 to 20 mins; summary of the method: as §1
T1 sequence (whole entry): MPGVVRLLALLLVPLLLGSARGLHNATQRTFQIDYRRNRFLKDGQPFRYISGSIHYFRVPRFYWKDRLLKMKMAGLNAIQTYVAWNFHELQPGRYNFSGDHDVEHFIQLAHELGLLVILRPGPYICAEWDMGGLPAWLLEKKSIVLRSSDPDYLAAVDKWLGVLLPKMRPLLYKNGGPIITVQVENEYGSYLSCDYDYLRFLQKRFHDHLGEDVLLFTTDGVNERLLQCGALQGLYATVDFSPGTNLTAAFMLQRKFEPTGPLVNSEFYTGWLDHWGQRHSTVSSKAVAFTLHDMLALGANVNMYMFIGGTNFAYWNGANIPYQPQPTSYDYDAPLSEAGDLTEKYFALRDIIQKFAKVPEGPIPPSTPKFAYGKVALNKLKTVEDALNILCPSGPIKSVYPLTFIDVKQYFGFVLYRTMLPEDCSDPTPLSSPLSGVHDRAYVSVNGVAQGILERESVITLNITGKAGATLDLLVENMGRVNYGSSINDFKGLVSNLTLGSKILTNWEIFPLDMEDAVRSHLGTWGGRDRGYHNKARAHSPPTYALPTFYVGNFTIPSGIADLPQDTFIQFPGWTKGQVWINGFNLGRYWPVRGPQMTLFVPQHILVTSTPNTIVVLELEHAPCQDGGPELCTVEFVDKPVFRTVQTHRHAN

Bos taurus = species: Bos taurus; test: Inhibition of bovine kidney N-acetyl-beta-D-glucosaminidase at 1 mg/ml after 10 to 20 mins; summary of the method: as §1
Penicillium decumbens = test: Inhibition of Penicillium decumbens naringinase at 1 mg/ml after 10 to 20 mins; summary of the method: as §1
Prunus = test: Inhibition of almond beta-D-glucosidase at 1 mg/ml after 10 to 20 mins; summary of the method: as §1
Beta-galactosidase = biological target: T2, Beta-galactosidase (Bos taurus, UniProt Q58D55); test: Inhibition of bovine kidney beta-D-galactosidase after 10 to 20 mins
T2 sequence (Q58D55 whole entry): T1 sequence (whole entry)
Summary of the method: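 Bovine kidney β-D-galactosidase was pre-incubated with test solution, or dH2O for controls, for 10–20 min at 27 °C. Substrate was added for a further 10–20 min at 27 °C, then glycine solution, and absorbance at 405 nm. Wells were run in triplicate. Ki and inhibition mode came from Lineweaver–Burk double-reciprocal slopes.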

Sequence of Alpha-galactosidase (Coffea arabica) (Q42656 16-378 limits assumed): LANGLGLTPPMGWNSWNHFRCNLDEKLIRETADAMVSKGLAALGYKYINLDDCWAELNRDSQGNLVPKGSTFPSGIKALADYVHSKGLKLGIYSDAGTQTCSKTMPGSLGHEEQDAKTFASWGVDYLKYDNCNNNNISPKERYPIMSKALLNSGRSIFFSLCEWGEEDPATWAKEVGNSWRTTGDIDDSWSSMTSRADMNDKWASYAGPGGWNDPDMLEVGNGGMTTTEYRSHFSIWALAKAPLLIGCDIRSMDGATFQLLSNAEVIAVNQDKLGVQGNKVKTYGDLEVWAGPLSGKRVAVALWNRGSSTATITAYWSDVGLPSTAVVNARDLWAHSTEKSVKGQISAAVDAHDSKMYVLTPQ

SMILES | inhibition [1] | inhibition [2] | inhibition (Cellulomonas fimi) | inhibition (Oryza sativa) | inhibition (Canavalia ensiformis) | inhibition (Saccharomyces cerevisiae) | inhibition [3] | inhibition (Bos taurus) | inhibition (Penicillium decumbens) | inhibition (Prunus) | IC50 (Beta-galactosidase) [µM] | Ki (Beta-galactosidase) [µM]
CO[C@H]1O[C@H](CN2C[C@@H](CO)O[C@H](OC)[C@H](O)C2)[C@@H](OCc2ccccc2)[C@H](OCc2ccccc2)[C@H]1OCc1ccccc1 | inactive | inactive | inactive | inactive | inactive | inactive | inactive | inactive | inactive | inactive |  | 
CO[C@@H]1CN(O)C[C@@H](CO)O1 | inactive | inactive | inactive | 29% | inactive | 58% | 82% | 72% | inactive | inactive | 30.6 | 20.2
COC(=O)CN1C[C@@H](CO)O[C@H](OC)[C@H](O)C1 | inactive | inactive | inactive | inactive | inactive | inactive | inactive |  | inactive | inactive |  | 
COC(=O)C(C)N1C[C@@H](CO)O[C@H](OC)[C@H](O)C1 (stereo partly drawn) | inactive | inactive | inactive | inactive | inactive | inactive | inactive | inactive | inactive | inactive |  | 
CO[C@@H]1CNC[C@@H](CO)O1 | inactive | inactive | 5% | inactive | inactive | inactive | 27% | 10% | 9% | 4% |  | 
CO[C@@H]1CN(C[C@H]2O[C@H](OC)[C@H](O)[C@@H](O)[C@@H]2O)C[C@@H](CO)O1 | 31% | 66% | 33% | inactive | inactive | 77% | 50% | 11% | 11% | 28% |  | 
COC(=O)C(Cc1ccccc1)N1C[C@@H](CO)O[C@H](OC)C1 (stereo partly drawn) | inactive | inactive | inactive | inactive |  | inactive | 5% | inactive | inactive | inactive |  | 
CCCCN1C[C@@H](CO)O[C@H](OC)C1 | inactive | inactive | inactive | inactive | inactive | inactive | 45% | 8% | 7% | inactive | 70.3 | 
COC(=O)C(Cc1ccc(O)cc1)N1C[C@@H](CO)O[C@H](OC)C1 (stereo partly drawn) | inactive | inactive | inactive | inactive |  | inactive | 12% | inactive | inactive | inactive |  | 
CCCCN1C[C@@H](CO)O[C@H](OC)[C@H](O)C1 | inactive | inactive | inactive | inactive | inactive | 8% | 23% | 32% | inactive | inactive |  | 

Next, values leading:

inhibition [1] | inhibition [2] | inhibition (Cellulomonas fimi) | inhibition (Oryza sativa) | inhibition (Canavalia ensiformis) | inhibition (Saccharomyces cerevisiae) | inhibition [3] | inhibition (Bos taurus) | inhibition (Penicillium decumbens) | inhibition (Prunus) | IC50 (Beta-galactosidase) [µM] | Ki (Beta-galactosidase) [µM] | SMILES
inactive | inactive | inactive | inactive | inactive | inactive | inactive | inactive | inactive | inactive |  |  | COC(=O)C(Cc1ccccc1)N1C[C@@H](CO)O[C@H](OC)[C@H](O)C1 (stereo partly drawn)
inactive | inactive | inactive | inactive | inactive | inactive | 36% | inactive | inactive | inactive |  |  | COC(=O)CN1C[C@@H](CO)O[C@H](OC)C1
6% | 8% | inactive | inactive | inactive | inactive | 16% | 9% | inactive | inactive |  |  | CO[C@H]1O[C@H](CO)CNC[C@H]1O
inactive | inactive | inactive | inactive | inactive | inactive | inactive |  | inactive | inactive |  |  | CO[C@H]1O[C@H](CO)CN(O)C[C@H]1O
inactive | 9% | inactive | inactive | inactive | 8% | 54% | inactive | 9% | inactive | 75.5 |  | CCCN1C[C@@H](CO)O[C@H](OC)C1
inactive | inactive | inactive | inactive | inactive | inactive | inactive |  | inactive | inactive |  |  | CCCCCCCCN1C[C@@H](CO)O[C@H](OC)[C@H](O)C1
inactive | inactive | inactive | inactive | inactive | inactive | inactive |  | inactive | inactive |  |  | CO[C@H]1O[C@H](CO)CN(Cc2ccccc2)C[C@H]1O
inactive | inactive | 6% | inactive | inactive | inactive | 51% | inactive | inactive | inactive | 55.1 |  | CCCCCCCCN1C[C@@H](CO)O[C@H](OC)C1
inactive | inactive | inactive | inactive |  | inactive | 14% | inactive | inactive | inactive |  |  | COC(=O)C(C)N1C[C@@H](CO)O[C@H](OC)C1 (stereo partly drawn)
inactive | inactive | inactive | inactive | inactive | inactive | inactive | inactive | inactive | inactive |  |  | COC(=O)C(Cc1ccc(O)cc1)N1C[C@@H](CO)O[C@H](OC)[C@H](O)C1 (stereo partly drawn)
inactive | inactive | inactive | inactive | inactive | 10% | 32% | 25% | inactive | inactive |  |  | CCCN1C[C@@H](CO)O[C@H](OC)[C@H](O)C1
